Laboratory results reported in publication PMC6664420 (Drug Design, Development and Therapy, 2019).

How the values were obtained:
[1] = Pharmacokinetics after a single oral dose in healthy volunteers; type: in vivo, human
In short: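 Healthy men aged 20–50 y received a double-blind single oral dose of test compound mesylate (40–1280 mg) fasted; at 640 mg, dosing was repeated fed in period 2. Plasma was sampled from predose to 48 h, and urine was collected over 0–6, 6–12, 12–24 and 24–48 h. Analysis was UPLC-MS/MS, positive mode. Non-compartmental: linear-up/log-down AUC0-t. Dose proportionality used 95% CI of log-log slope. Food effect used a mixed-model GMR with 90% CI.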

[2] = Safety and tolerability after a single oral dose in healthy volunteers; type: in vivo, human
In short: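 Single-dose, double-blind, placebo-controlled (8:2 active:placebo) escalation in healthy men; tolerability through 48 h post-dose decided escalation. Monitoring covered AEs, physical exam, vital signs, 12-lead ECG, clinical laboratory tests, protein electrophoresis, and continuous pulse oximetry for 4 h post-dose. QTcmax and ΔQTcmax per dose group were compared with placebo by ANOVA and Dunnett's test, P<0.05.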

[3] = test system: hERG current; details: preclinical study; ref Investigator's brochure, unpublished data; cited from earlier work
[4] = mice model; no method or reference given; cited from earlier work
[5] = no method or reference given; cited from earlier work
[6] = test system: Streptococcus pneumonia; details: ref Investigator's brochure, unpublished data; cited from earlier work
[7] = cited from earlier work
[8] = test system: Gram-negative pathogens; details: ref Investigator's brochure, unpublished data; cited from earlier work
[9] = rats; ref Investigator's brochure, unpublished data; cited from earlier work
[10] = all groups, total includes 1 placebo case per Table 2

## CC(C)(C)[C@H](NC(=O)[C@H](CC1CCCC1)CN(O)C=O)C(=O)N1CCC(NCc2cc(F)c(F)cc2F)CC1 [IDP-73152]
[1]; 640 mg, fed vs fasted, P=0.779
  effect of food on terminal half-life: not affected by food intake
[1]; 640 mg, high-fat meal
  GMR (with 90% CI) of AUC0-t, fed vs fasted: 0.862 (0.811–0.917)
  GMR (with 90% CI) of Cmax, fed vs fasted: 0.638 (0.563–0.723)
[1]; 640 mg, high-fat meal, fed vs fasted
  decrease of Cmax by food: 36.2%
[1]; 640 mg, high-fat meal, fed vs fasted, listed as IDP-73152 mesylate
  decrease of Cmax by food: 36%
[1]; all dose ranges (40–1280 mg)
  dose proportionality of AUC0-t: more than dose-proportional
[1]; range of 40–320 mg
  dose proportionality of AUC0-t: dose-proportional
[1]; single dose of 1280 mg, 12 hrs post-dose
  plasma level relative to MIC: above MIC level
[2]; 160 mg, N=8
  Incidence of drug-related AE: Diarrhoea: 1
  Incidence of drug-related AE: Nausea: 1
[2]; 320 mg, N=8
  Incidence of drug-related AE: Abdominal pain: 1
  Incidence of drug-related AE: Epigastric discomfort: 1
[2]; 640 mg, fasted state, N=8
  Incidence of drug-related AE: Abdominal discomfort: 1
[2]; 1280 mg, N=8
  Incidence of drug-related AE: Headache: 1
  Incidence of drug-related AE: Nausea: 4
[2]; all dose groups
  severity of AEs: mild severity and not serious
[2]; [10]
  drug-related headache, total: 2 cases
  drug-related nausea, total: 6 cases
[2]; single oral dose of up to 1280 mg
  tolerability: well tolerated
[3]
  inhibition of the hERG current: concentration-dependent inhibition
[4]
  mean tmax: 30 min
  terminal half-life: 63 min
  volume of distribution: 1.71 L/kg
[5]
  bound to plasma protein: 95.4%
[6]
  PK/PD dependence of the antibiotic effect: AUC-dependent
[7]
  in vitro antimicrobial activity, minimal inhibitory concentration (MIC): comparable to that of linezolid and vancomycin
[8]
  MIC against Gram-negative pathogens: unfavorable MIC value
[9]
  distribution coefficient of the liver: approximately 6.0
  distribution coefficient of the lung: ~3.5
